Activity calls are given as the source filed them. The calls are words filed in the database; no cut-off is given here.
Key:
[1] = system: BCC1 cells (Homo sapiens); assay: Ratio of drug uptake in human BCC1 cells in serum free medium to drug uptake in human BCC1 cells in medium containing 10% fetal calf serum by fluorescent microscopy
[2] = Drug uptake in human BCC1 cells at 200 nM after 30 mins by fluorescent microscopy; conditions: bcc1, 30 min, 0.2 µM
[3] = Drug uptake in human BCC1 cells assessed as subcellular localization at 3.2 uM after 4 hrs by phase contrast microscopy; format: ADME, cell-based; conditions: bcc1, 4 h
Procedure, shortened: (§1)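 BCC1 cells incubated 30 min in serum-free DMEM with 3.2 μM or 0.2 μM PS, washed, and imaged at 640X under phase contrast or HPPH fluorescence. Cultures then kept a further 4 h in PS- and serum-free DMEM and imaged again under the same conditions to follow subcellular redistribution.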

[4] = system: BCC1; assay: Increase in STAT3 cross linking level in human BCC1 cells assessed as dimerization of STAT3 after 9 mins by Western blotting in presence of 665 nm light
[5] = Drug uptake in human BCC1 cells assessed as deposition in mitochondria at 200 nM after 30 mins by HPPH fluorescence spectrophotometry; format: ADME; conditions: bcc1, 0.5 h, 0.2 µM
Procedure, shortened: (§2)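 BCC1 cells in subconfluent culture, washed and incubated 30 min in serum-free DMEM with 200 nM PS. Washed free of PS and imaged at 640X under phase contrast and HPPH fluorescence (Ex 410/40, Em 675/750 nm). Cell PS also quantified by solubilising cells and reading fluorescence (Ex 415, Em 667 nm).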

[6] = Drug uptake in human BCC1 cells assessed as deposition in mitochondria at 3.2 uM after 30 mins by HPPH fluorescence spectrophotometry; format: ADME; conditions: bcc1, 0.5 h
Procedure, shortened: as §1

[7] = Drug uptake in human BCC1 cells assessed as subcellular localization at 3.2 uM after 4 hrs by HPPH fluorescence spectrophotometry; format: ADME, cell-based; conditions: bcc1, 4 h
Procedure, shortened: as §1

[8] = system: BCC1; assay: Reduction in EGFR levels in human BCC1 cells after 9 mins by Western blotting in presence of 665 nm laser light; format: functional, cell-based
Procedure, shortened: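 BCC1 cells were incubated 2 h in serum-free DMEM with 2-fold serially diluted photosensitizer, washed, and illuminated with 665 nm light for 9 min (3 J/cm²). They were extracted immediately in RIPA buffer. Extracts (20 μg protein) were run on 6–10% SDS gels and immunoblotted for STAT3, EGFR, p38 and P-p38 with ECL detection. STAT3 crosslinking was scored as percent conversion of monomer into dimer form I.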

[9] = system: BCC1; assay: Induction of apoptosis in human BCC1 cells assessed as survival after 24 hrs by trypan blue assay; format: functional, cell-based
Procedure, shortened: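 BCC1 cells were loaded for 2 h in serum-free DMEM with 2-fold serial dilutions of photosensitizer. After washing, they were illuminated in serum-free medium at 37° with 665 nm dye-laser light for 9 min (3 J/cm²). Cells were then cultured 24 h in DMEM/10% FCS and trypsinized. Trypan blue-excluding cells were counted by hemocytometer and expressed relative to untreated controls.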

[10] = Drug uptake in human BCC1 cells assessed as deposition in mitochondria at 200 nM after 30 mins by phase contrast microscopy; format: ADME; conditions: bcc1, 0.5 h, 0.2 µM
Procedure, shortened: as §2

[11] = molecular target: MAP kinase p38 (Homo sapiens) (UniProt O15264+Q15759+Q16539+P53778); assay: Activation of p38 MAPK in human BCC1 cells assessed as dimerization of STAT3 after 9 mins by Western blotting in presence of 665 nm laser light; format: cell-based
Procedure, shortened: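 Subconfluent BCC1 cells, 2 h in serum-free DMEM with 2-fold serially diluted PS, then 665 nm dye-laser light for 9 min at 37°C (3 J/cm²) in serum-free medium. Cells extracted immediately and lysed in RIPA. 20 μg protein run on 6–10% SDS gels and immunoblotted for STAT3, p38/P-p38 and EGFR with ECL detection. Crosslinking given as % monomeric STAT3 converted to dimer form I.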

[12] = Drug uptake in human BCC1 cells assessed as deposition in mitochondria at 3.2 uM after 30 mins by phase contrast microscopy; format: ADME; conditions: bcc1, 0.5 h
Procedure, shortened: as §1

[13] = system: Colon 26; assay: Antitumor activity against mouse Colon 26 cells xenografted in parenterally dosed BALB/c mouse assessed as tumor cure at 1 umol/kg after 24 hrs followed by illumination with 128 J/cm'2, 14 mW/cm'2 laser light measured after 60 days; format: functional
Procedure, shortened: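 Subcutaneous Colon26 tumours in BALB/c mice (10/group), dosed at 4–5 mm diameter with 1 μmol/kg PS. At 24 h, unanaesthetised restrained mice received laser light to the tumour (665, 660 or 674 nm by compound; 128 J/cm², 14 mW/cm²). Tumours measured daily (V = L·W²/2). Cure means no palpable tumour by day 60–90. Euthanasia at 400 mm³.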

[14] = Drug uptake in BALB/c mouse tumor xenografted with mouse Colon 26 cells at 150 uCi administered parenterally after 2 hrs by PET analysis; format: ADME, Neoplasm; conditions: in vivo, other
[15] = system: Muscle tissue; assay: Drug uptake in BALB/c mouse muscle xenografted with mouse Colon 26 cells at 150 uCi administered parenterally after 2 hrs by PET analysis; format: ADME, tissue-based; conditions: in vivo
[16] = system: Heart; assay: Drug uptake in BALB/c mouse heart xenografted with mouse Colon 26 cells at 150 uCi administered parenterally after 2 hrs by PET analysis; format: ADME, tissue-based; conditions: in vivo, other
[17] = system: Zone of skin; assay: Drug uptake in skin of BALB/c mouse xenografted with mouse Colon 26 cells measured after removal of tumor at 1 umol/kg, iv after 24 hrs by fluorescence imaging; format: ADME, organism-based; conditions: in vivo
Procedure, shortened: (§3)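 BALB/c mice carried subcutaneous Colon26 tumors (1×10⁶ cells, right posterior axilla) grown to 4–5 mm and were given 1 μmol/kg i.v. At 24 h the tumor was surgically removed and imaged, and the skin flap was imaged separately. Excitation was 540/40 nm with long-pass emission, followed by spectral unmixing of autofluorescence.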

[18] = system: Mus musculus; assay: Drug uptake in BALB/c mouse xenografted with mouse Colon 26 cells at 1 umol/kg, iv after 72 hrs by fluorescence imaging; format: ADME, organism-based; conditions: in vivo
Procedure, shortened: (§4)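 BALB/c mice (3/group) with Colon26 tumours (1×10⁶ cells s.c., right axilla, grown to 4–5 mm) were shaved and given 1.0 μmol/kg PS i.v. Whole-body fluorescence imaged under ketamine/xylazine at 24, 48 and 72 h: 540/40 nm illumination, long-pass emission filter, spectral unmixing of autofluorescence. Read-out is mean intensity of a 20 mm tumour ROI (AU), mean ± SD of 3 mice.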

[19] = system: Colon 26; assay: Drug uptake in mouse Colon 26 cells at 400 nM after 24 hrs by flow cytometry; format: ADME, cell-based; conditions: colon 26, 24 h, 0.4 µM
Procedure, shortened: (§5)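 Colon26 cells seeded at 0.33×10⁶ per well and grown overnight, then given 100–800 nM PS in triplicate at 37°C, with no-PS wells for autofluorescence. Harvested by trypsin, spun cold, and run on flow cytometry (Ex 633 nm, Em 730±45 nm, 10,000 events). Value is mean fluorescence of triplicates minus autofluorescence.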

[20] = system: Mus musculus; assay: Drug uptake in BALB/c mouse xenografted with mouse Colon 26 cells at 1 umol/kg, iv after 48 hrs by fluorescence imaging; format: ADME, organism-based; conditions: in vivo
Procedure, shortened: as §4

[21] = system: Colon 26; assay: Photosensitizing activity in mouse Colon 26 assessed as cell viability at 0.0625 uM after 24 hrs followed by illumination with 665 nm laser light and 48 hrs incubation in dark by MTT assay in presence of serum; format: functional, cell-based
Procedure, shortened: (§6)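 Colon26 cells, 3×10³/well in RPMI/10% FCS, were incubated 24 h in the dark with photosensitizer at 0.3 μM or 0.0625 μM. Medium was replaced with drug-free complete medium before illumination at 0–4 J/cm², 3.2 mW/cm², at each compound's peak wavelength (660, 665 or 674 nm). After 48 h in the dark, MTT was added for the last 4 h and absorbance read at 570 nm. Four replicate wells per condition, three independent experiments.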

[22] = Drug uptake in tumor of BALB/c mouse xenografted with mouse Colon 26 cells at 1 umol/kg, iv after 24 hrs by fluorescence imaging; format: ADME, organism-based, Neoplasm; conditions: in vivo
Procedure, shortened: as §3

[23] = Drug uptake in human BCC1 cells at 200 nM incubated for 30 mins measured after 4 to 24 hrs by fluorescent microscopy; format: ADME, cell-based; conditions: bcc1, 0.5 h, 0.2 µM
[24] = system: Mus musculus; assay: Drug uptake in BALB/c mouse xenografted with mouse Colon 26 cells at 1 umol/kg, iv after 24 hrs by fluorescence imaging; format: ADME, organism-based; conditions: in vivo
Procedure, shortened: as §4

[25] = Drug uptake in BALB/c mouse tumor xenografted with mouse Colon 26 cells at 1 umol/kg, iv after 24 hrs by fluorescence imaging; format: ADME, organism-based, Neoplasm; conditions: in vivo
Procedure, shortened: as §4

[26] = system: Colon 26; assay: Drug uptake in mouse Colon 26 cells at 800 nM after 24 hrs by flow cytometry; format: ADME, cell-based; conditions: colon 26, 24 h, 0.8 µM
Procedure, shortened: as §5

[27] = Photostability of the compound in 17% bovine calf serum assessed as rate of photobleaching at 6.5 uM after 20 to 22 mins in presence of light (75 mW/cm'2); format: ADME; conditions: cattle, read-out: Drug degradation
Procedure, shortened: (§7)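 Equimolar (6.5 μM) photosensitizer solutions in 17% bovine calf serum were irradiated at 75 mW/cm². Absorption spectra were recorded at successive time points, and the normalized long-wavelength absorbance was plotted against time to follow photobleaching.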

[28] = Photostability of the compound in 17% bovine calf serum assessed as decrease in rate of photobleaching at 6.5 uM after 40 mins in presence of light (75 mW/cm'2); format: ADME; conditions: cattle
Procedure, shortened: as §7

[29] = system: Colon 26; assay: Photosensitizing activity in mouse Colon 26 assessed as cell viability at 0.3 uM after 24 hrs followed by illumination with 665 nm laser light and 48 hrs incubation in dark by MTT assay; format: functional, cell-based
Procedure, shortened: as §6

[30] = system: Liver; assay: Drug uptake in parenterally dosed BALB/c mouse liver xenografted with mouse Colon 26 cells after 72 hrs by PET analysis; format: ADME, organism-based; conditions: in vivo
Procedure, shortened: (§8)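 Tumor-bearing BALB/c mice (Colon26, subcutaneous) received ¹²⁴I-labeled photosensitizer via the tail vein at 15–50 μCi. Three mice per time point were sacrificed at 24, 48 and 72 h. Organs were removed, weighed and counted in a γ-well counter. Uptake was expressed as %ID/g tissue.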

[31] = Drug uptake in human BCC1 cells assessed as subcellular localization at 0.2 uM after 4 hrs by phase contrast microscopy; format: ADME, cell-based; conditions: bcc1, 4 h
Procedure, shortened: as §1

[32] = Drug uptake in human BCC1 cells assessed as subcellular localization at 0.2 uM after 4 hrs by HPPH fluorescence spectrophotometry; format: ADME, cell-based; conditions: bcc1, 4 h
Procedure, shortened: as §1

[33] = system: Intestine; assay: Drug uptake in parenterally dosed BALB/c mouse intestine xenografted with mouse Colon 26 cells after 72 hrs by PET analysis; format: ADME, organism-based; conditions: in vivo, other
Procedure, shortened: as §8

[34] = Drug uptake in human BCC1 cells assessed as deposition in mitochondria at 0.2 uM after for 30 mins by phase contrast microscopy; format: ADME; conditions: bcc1, 0.5 h
Procedure, shortened: as §2

[35] = Drug uptake in human BCC1 cells assessed as deposition in mitochondria at 0.2 uM after 30 mins by HPPH fluorescence spectrophotometry; format: ADME; conditions: bcc1, 0.5 h
Procedure, shortened: as §2

[36] = system: Spleen; assay: Drug uptake in parenterally dosed BALB/c mouse spleen xenografted with mouse Colon 26 cells after 72 hrs by PET analysis; format: ADME, organism-based; conditions: in vivo
Procedure, shortened: as §8

SMILES	Ratio [1]	Drug uptake [5]	Drug uptake [10]	Activity [11]	Drug uptake [17]	Drug uptake [18]	Drug uptake [19]	Drug uptake [20]	Drug uptake [22]	Drug uptake [23]	Drug uptake [24]	Drug uptake [25]	Drug uptake [26]	degraded at 6.5 µM [27] [%]	Activity [4]	Activity [8]	Activity [9]	Activity [13]	Activity [21]	other results
OC[C@H]1O[C@@H](O)[C@H]([18F])[C@@H](O)[C@@H]1O [FLUDEOXYGLUCOSE-F18]																				Drug uptake [14]: Active; Drug uptake [15]: Active; Drug uptake [16]: Active
CC[C@H]1c2cc3[nH]c4c(c5nc(cc6[nH]c(cc(n2)[C@@H]1C)c(C(C)OCc1cccc(I)c1)c6C)C(C)=C5CCC(=O)O)CC(=O)c4c3C (some centres undefined)	4	Active	Active	Active	Not Active	Active	Active	Active	Active	Active	Active	Active	Active	50	Active	Active	Dose-dependent effect	60%	Active	

The next lines start with results.

Ratio [1]	Drug uptake [5]	Drug uptake [10]	Activity [11]	Drug uptake [17]	Drug uptake [18]	Drug uptake [19]	Drug uptake [20]	Drug uptake [22]	Drug uptake [23]	Drug uptake [24]	Drug uptake [25]	Drug uptake [26]	degraded at 6.5 µM [27] [%]	SMILES	Activity [4]	Activity [8]	Activity [9]	Activity [13]	Activity [21]	other results
5	Active	Active	Active											CCC1=C(C)c2cc3[nH]c(cc4nc(c5c6[nH]c(cc1n2)c(C)c6C(=O)C5)C(CCC(=O)OC)[C@@H]4C)c(C)c3C(C)OCc1cccc(I)c1 (some centres undefined)	Active	Active	Dose-dependent effect	20%		Drug uptake [2]: Active; Drug uptake [3]: Active; Drug uptake [6]: Active; Drug uptake [7]: Active; Drug uptake [12]: Active
4	Active	Active	Active		Active	Active	Active		Active	Active	Not Active	Active	50	CCc1c(C)c2cc3nc(c4c5[nH]c(cc6nc(cc1[nH]2)C(C)=C6C(C)OCc1cccc(I)c1)c(C)c5C(=O)C4)[C@@H](CCC(=O)O)[C@@H]3C (some centres undefined)	Active	Active	Dose-dependent effect	inactive	Active	Stability [28]: Stable
4	Active	Active	Active	Not Active	Active	Active	Active	Active	Active	Active	Active	Active	50	CCC1=C(C)c2cc3[nH]c(cc4nc(c5c6[nH]c(cc1n2)c(C)c6C(=O)C5)C(CCC(=O)O)[C@@H]4C)c(C)c3C(C)OCc1cccc(I)c1 (some centres undefined)	Active	Active	Dose-dependent effect		Active	Activity [29]: Active; Drug uptake [30]: Active; Drug uptake [31]: Active; Drug uptake [32]: Active; Drug uptake [33]: Active; Drug uptake [34]: Active; Drug uptake [35]: Active; Drug uptake [36]: Active
